According to ChEMBL document CHEMBL1140336, “Synthesis, structure-activity relationships, and biological evaluation of fatty alcohol phosphates as lysophosphatidic acid receptor ligands, activators of PPARgamma, and inhibitors of autotaxin” (J Med Chem, 2005):

Tests used:
[1] = molecular target: T1, Lysophosphatidic acid receptor 1 (Homo sapiens, UniProt Q92633); test: (§1) Inhibition of LPA-induced calcium transients in RH7777 rat hepatoma cells expressing LPA1 receptor; No effect; type: functional, cell-based
T1 sequence (Q92633 whole entry): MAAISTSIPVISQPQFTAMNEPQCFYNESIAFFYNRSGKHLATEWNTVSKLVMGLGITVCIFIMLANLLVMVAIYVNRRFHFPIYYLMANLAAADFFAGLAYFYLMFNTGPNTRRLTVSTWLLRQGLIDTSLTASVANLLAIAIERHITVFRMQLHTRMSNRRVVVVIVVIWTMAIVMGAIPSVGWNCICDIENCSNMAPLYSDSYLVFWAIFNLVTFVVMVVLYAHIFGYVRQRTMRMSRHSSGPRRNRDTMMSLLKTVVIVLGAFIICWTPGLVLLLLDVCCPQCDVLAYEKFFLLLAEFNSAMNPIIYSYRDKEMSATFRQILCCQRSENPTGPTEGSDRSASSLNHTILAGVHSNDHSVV
Method in brief: (§2)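 Fura-2 Ca2+ assay. RH7777 cells stably expressing LPA1, LPA2 or LPA3, or PC-3 cells (endogenous LPA1-3), seeded at 50000 cells/well on poly-D-lysine and grown overnight. Serum-starved in modified Krebs, pH 7.4, for 6-8 h (PC-3: 12 h), then Fura-2 AM loaded for 35 min. Compound added at 15 s; wells read 80-120 s. Transient taken as peak minus baseline 340/380 ratio. Antagonism: LPA 18:1 coapplied; highest concentration 30 μM.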

[2] = Inhibition of LPA-induced calcium transients in PC-3 cells; type: functional, cell-based, Homo sapiens
Method in brief: (§3)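 PC-3 human prostate cancer cells, which express LPA1-3 endogenously, 50000 cells/well. Serum-starved 12 h in modified Krebs, loaded with Fura-2 AM, read in a FlexStation. Ca2+ transient = 340/380 ratio peak minus baseline. Agonism (Emax as % of maximal LPA 18:1 response) and inhibition of LPA-induced transients were measured.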

[3] = molecular target: T2, Lysophosphatidic acid receptor 3 (Homo sapiens, UniProt Q9UBY5); test: Inhibition of LPA-induced calcium transients in RH7777 rat hepatoma cells expressing LPA3 receptor; No effect; type: functional, cell-based; method in brief: as §2
T2 sequence (Q9UBY5 whole entry): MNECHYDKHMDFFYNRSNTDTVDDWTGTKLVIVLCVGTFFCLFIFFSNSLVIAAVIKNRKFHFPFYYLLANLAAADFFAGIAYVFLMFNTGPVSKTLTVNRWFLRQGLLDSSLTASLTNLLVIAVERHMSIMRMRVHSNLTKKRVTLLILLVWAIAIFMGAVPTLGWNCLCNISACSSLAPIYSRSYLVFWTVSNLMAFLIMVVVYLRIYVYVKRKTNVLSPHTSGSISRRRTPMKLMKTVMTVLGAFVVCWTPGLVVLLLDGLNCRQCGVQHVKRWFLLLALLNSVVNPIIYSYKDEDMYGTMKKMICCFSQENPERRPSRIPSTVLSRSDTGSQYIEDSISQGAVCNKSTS

[4] = molecular target: T1, Lysophosphatidic acid receptor 1; test: as §1; type: functional, cell-based; remark: listed apart in the source
[5] = molecular target: T3, Lysophosphatidic acid receptor 2 (Homo sapiens, UniProt Q9HBW0); test: (§4) Inhibition of LPA-induced calcium transients in RH7777 rat hepatoma cells expressing LPA2 receptor; type: functional, cell-based
T3 sequence (Q9HBW0 whole entry): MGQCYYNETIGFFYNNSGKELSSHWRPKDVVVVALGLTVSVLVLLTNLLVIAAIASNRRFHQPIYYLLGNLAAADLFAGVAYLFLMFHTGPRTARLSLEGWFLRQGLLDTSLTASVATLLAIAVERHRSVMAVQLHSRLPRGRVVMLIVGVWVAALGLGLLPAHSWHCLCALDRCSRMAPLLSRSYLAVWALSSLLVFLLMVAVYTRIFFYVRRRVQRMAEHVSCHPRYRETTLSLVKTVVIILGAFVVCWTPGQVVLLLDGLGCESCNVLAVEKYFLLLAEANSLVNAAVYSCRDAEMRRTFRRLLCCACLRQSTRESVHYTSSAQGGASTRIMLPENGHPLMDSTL

[6] = molecular target: T3, Lysophosphatidic acid receptor 2; test: Inhibition of LPA-induced calcium transients in RH7777 rat hepatoma cells expressing LPA2 receptor; No effect; type: functional, cell-based; method in brief: as §2
[7] = Binding affinity for Lysophosphatidic acid receptor in PC-3 cells; type: cell-based, Homo sapiens; method in brief: as §2
[8] = molecular target: T2, Lysophosphatidic acid receptor 3; test: (§5) Inhibition of LPA-induced calcium transients in RH7777 rat hepatoma cells expressing LPA3 receptor; type: functional, cell-based; method in brief: as §2
[9] = molecular target: T1, Lysophosphatidic acid receptor 1; test: (§6) Inhibition of LPA-induced calcium transients in RH7777 rat hepatoma cells expressing LPA1 receptor; type: functional, cell-based; method in brief: as §2
[10] = molecular target: T1, Lysophosphatidic acid receptor 1; test: Binding affinity for Lysophosphatidic acid receptor 1 expressed in RH7777 rat hepatoma cells; type: cell-based; method in brief: as §2
[11] = molecular target: T3, Lysophosphatidic acid receptor 2; test: Binding affinity for Lysophosphatidic acid receptor 2 expressed in RH7777 rat hepatoma cells; type: cell-based
[12] = molecular target: T2, Lysophosphatidic acid receptor 3; test: Binding affinity for Lysophosphatidic acid receptor 3 expressed in RH7777 rat hepatoma cells; type: cell-based; method in brief: as §2
[13] = Inhibition of LPA expressed in PC-3 cells; No effect; type: functional, cell-based, Homo sapiens; method in brief: as §2
[14] = Inhibition of LPA-induced calcium transients in PC-3 cells; No effect; type: functional, cell-based, Homo sapiens; method in brief: as §2
[15] = molecular target: T3, Lysophosphatidic acid receptor 2; test: as §4; type: functional, cell-based; method in brief: as §2; remark: listed apart in the source
[16] = Percent maximal efficacy in PC-3 cells; type: functional, Homo sapiens; method in brief: as §3
[17] = organism: Homo sapiens; test: (§7) Concentration of compound (after 5 min of addition) that induce LPA expressed in human platelets; type: functional
Method in brief: (§8)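 Washed human platelets, aspirin-treated and isolated with apyrase, at 4 × 10^5/μL in HEPES buffer pH 7.4, stirred at 37 °C. Lipids given as BSA complexes (4:1). Shape change read as the fall in light transmission in an aggregometer. […] Mean ± SD across different donors.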

[18] = organism: Homo sapiens; test: Maximal shape change of human platelets induced by the compound; type: functional; method in brief: as §8
[19] = organism: Homo sapiens; test: Inhibitory concentration of compound (after 5 min of incubation) against LPA human platelets
[20] = molecular target: T2, Lysophosphatidic acid receptor 3; test: as §5; type: functional, cell-based; remark: listed apart in the source
[21] = molecular target: T1, Lysophosphatidic acid receptor 1; test: as §6; type: functional, cell-based; remark: listed apart in the source
[22] = molecular target: T1, Lysophosphatidic acid receptor 1; test: Maximal efficacy in induction of [Ca2+] transients in RH7777 rat hepatoma cells expressing LPA1 receptor; type: functional, cell-based
Method in brief: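 Agonist mode in RH7777 cells stably expressing the named LPA receptor, serum-starved 6-8 h, Fura-2 AM loaded. Increasing compound concentrations were added alone and the Ca2+ transient was read as the 340/380 ratio peak minus baseline. Emax = compound maximal response as a percentage of the LPA 18:1 maximal response.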

[23] = organism: Homo sapiens; test: as §7; type: functional; remark: listed apart in the source
[24] = molecular target: T3, Lysophosphatidic acid receptor 2; test: Inhibition of LPA-induced calcium transients in RH7777 rat hepatoma cells expressing LPA2 receptor;No effect; type: functional, cell-based; method in brief: as §2
[25] = molecular target: T1, Lysophosphatidic acid receptor 1; test: Inhibition of LPA-induced calcium transients in RH7777 rat hepatoma cells expressing LPA1 receptor; Not effect; type: functional, cell-based; method in brief: as §2
[26] = Homo sapiens, PC-3, read-out: IC50

EC50 [1]	EC50 [3]	IC50 [6]	IC50 [8]	IC50 [9]	EC50 [6]	Ki [12]	Structure (SMILES)	IC50 [2, 26]	IC50 [4]	Ki [7]	Emax [18]	further results
Not Active	Not Active	Not Active	–	–	Not Active	–	CCCCCCCCCCCCCCCCCCP(=O)(O)O	–	Not Active	–	–	IC50 [3]: Not Active; IC50 [13]: Not Active; EC50 [14]: Not Active
Not Active	Not Active	Not Active	–	–	Not Active	–	CCCCCCCC/C=C/CCCCCCCCOP(=O)(O)O	–	Not Active	–	–	Emax [16]: 11%; IC50 [3]: Not Active
–	–	–	–	–	–	–	CCCCCCCC/C=C/CCCCCCCC(=O)OCC(O)COP(=O)(O)O (stereo not given) [OLEOYL]	–	–	–	120%	EC50 [17]: 9 nM
Not Active	Not Active	Not Active	–	–	–	–	CCCCCCCCCCCCCCC(F)(F)P(=O)(O)O	–	–	–	–	–
Not Active	Not Active	Not Active	–	> 10000 nM	–	–	C=CCCCCCCCCOP(=O)(O)O	1510 nM	–	574 nM	–	–
Not Active	Not Active	Not Active	96 nM	–	–	58 nM	CCCC/C=C/CCCCCCCCOP(=O)(O)O	241 nM	–	123 nM	–	EC50 [5]: 397 nM
–	–	Not Active	–	–	Not Active	–	CCCCCCCCCCCCCCCC(=O)N[C@@H](COP(=O)(O)O)C(=O)O	–	–	–	–	Emax [16]: 42%; Emax [22]: 100%; IC50 [3]: Not Active; EC50 [20]: 1600 nM; EC50 [21]: 1850 nM
Not Active	Not Active	–	3100 nM	~10000 nM	Not Active	1120 nM	CCCCCCCCCCCCCCP(=O)(O)O	9670 nM	–	4620 nM	0%	IC50 [19]: 33000 nM; IC50 [15]: 5500 nM; Ki ([11]; read-out: Ki): 3550 nM
Not Active	Not Active	Not Active	32 nM	> 10000 nM	–	27 nM	CC/C=C/CCCCCCCCOP(=O)(O)O	916 nM	–	390 nM	89%	IC50 [19]: 700 nM; EC50 [17]: 1500 nM; EC50 [15]: 717 nM
Not Active	Not Active	Not Active	654 nM	–	Not Active	303 nM	CCCCCCCCCCCCP(=O)(O)O	2640 nM	Not Active	1270 nM	–	–
–	–	–	–	–	–	–	CCCCCCCCCCCCCCCC(=O)OC[C@@H](O)COP(=O)(O)O	–	–	–	120%	IC50 [19]: 17 nM; EC50 [17]: 10 nM
Not Active	Not Active	–	422 nM	2300 nM	Not Active	211 nM	CCCCCCCCCCCCCCOP(=O)(O)O [PHOSPHORIC ACID MONOTETRADECYL ESTER]	–	–	–	87%	IC50 [19]: 420 nM; EC50 [17]: 430 nM; IC50 [24]: Not Active; Ki [10]: 1080 nM
Not Active	Not Active	Not Active	384 nM	–	–	121 nM	CCCCCCCCCCOP(=O)(O)O [PHOSPHORIC ACID MONODECYL ESTER]	–	Not Active	–	–	–
–	Not Active	Not Active	454 nM	5500 nM	Not Active	202 nM	CCCCCCCC(=O)OC[C@H](COP(=O)(O)OP(=O)(O)O)OC(=O)CCCCCCC	–	–	–	–	EC50 [25]: Not Active; Ki [10]: 4300 nM
Not Active	Not Active	Not Active	128 nM	2800 nM	–	61 nM	CCCCCCCCCCCCOP(=O)(O)O [PHOSPHORIC ACID MONODODECYL ESTER]	–	–	–	94%	IC50 [19]: 160 nM; EC50 [17]: 250 nM; Ki [10]: 1350 nM
Not Active	Not Active	Not Active	103 nM	–	–	40 nM	CC/C=C/CCCCCCCCCCOP(=O)(O)O	–	–	–	–	EC50 [5]: 4100 nM

Structure (SMILES)	EC50 [1]	EC50 [3]	IC50 [6]	IC50 [8]	IC50 [9]	EC50 [6]	Ki [12]	IC50 [2, 26]	IC50 [4]	Ki [7]	Emax [18]	further results
C=CCCCCCCCCOP(O)(O)=S	Not Active	Not Active	Not Active	–	–	–	–	1000 nM	Not Active	533 nM	–	EC50 [5]: > 10000 nM
Cc1noc(-c2ccc(CSCCC(=O)O)cc2)c1NC(=O)OC(C)c1ccccc1Cl (stereo not given)	Not Active	Not Active	Not Active	301 nM	762 nM	Not Active	148 nM	3380 nM	–	1740 nM	–	Ki [10]: 425 nM; Ki ([11]; rh7777): Not Active
CCCCCCCCCCCCOP(O)(O)=S [THIOPHOSPHORIC ACID DODECYL ESTER]	Not Active	Not Active	Not Active	–	–	–	–	2840 nM	Not Active	1300 nM	–	–
CCCCC/C=C/CCCOP(=O)(O)O	Not Active	Not Active	Not Active	830 nM	> 10000 nM	–	370 nM	1300 nM	–	735 nM	–	EC50 [15]: > 10000 nM
CCCC/C=C/CCCCCCCCOP(O)(O)=S	Not Active	Not Active	Not Active	28 nM	–	–	14 nM	938 nM	Not Active	397 nM	–	Emax [16]: 40%; EC50 [5]: 480 nM
CCCCCCCC/C=C/CCCCCCCCOP(O)(O)=S	–	–	Not Active	–	–	–	–	–	Not Active	–	1.12%	Emax [16]: 30%; IC50 [19]: 18 nM; EC50 [17]: 16 nM; IC50 [3]: Not Active; EC50 [20]: 546 nM; EC50 [21]: 193 nM; EC50 [5]: 244 nM
CCCCCCCCCCP(=O)(O)O	Not Active	Not Active	Not Active	1200 nM	–	Not Active	680 nM	3120 nM	Not Active	1500 nM	–	–
CCCCCCCCCCOP(O)(O)=S [THIOPHOSPHORIC ACID DECYL ESTER]	Not Active	Not Active	Not Active	–	–	–	–	1220 nM	Not Active	521 nM	–	–
CC/C=C/CCCCCCCCOP(O)(O)=S	Not Active	Not Active	Not Active	27 nM	–	–	14 nM	2970 nM	Not Active	1460 nM	73%	Emax [16]: 27%; IC50 [19]: 700 nM; EC50 [5]: 677 nM; EC50 [23]: 1000 nM
CCCCCCCCCCCCCCOP(O)(O)=S [THIOPHOSPHORIC ACID TETRADECYL ESTER]	Not Active	Not Active	Not Active	–	–	–	–	–	Not Active	–	–	EC50 [2]: Not Active; IC50 ([2]; pc-3): Not Active
